Sampled rows, rich in hits. Any-hit rate of the full collection: about 2.9%.
SENP8 block-1 – blocks the human protease SENP8. actives 1.2% (n = 330,000). inhibition, % at 10 µM. purified SENP8, Z-RLRGG-aminoluciferin cleavage, luminescence. Q96LD8; in the data active means inhibition above about 50%
Target sequence (Q96LD8 whole entry, looked up): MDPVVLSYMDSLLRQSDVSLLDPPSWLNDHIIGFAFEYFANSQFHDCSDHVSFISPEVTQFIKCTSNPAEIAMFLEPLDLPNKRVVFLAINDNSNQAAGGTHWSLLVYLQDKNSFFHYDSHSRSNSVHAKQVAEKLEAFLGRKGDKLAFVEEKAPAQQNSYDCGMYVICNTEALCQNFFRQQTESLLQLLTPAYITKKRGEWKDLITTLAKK
SENP6 block – SENP6 protease inhibition; Recombinant SENP6 catalytic domain, aminoluciferin luminescence; Q9GZR1; actives 1.8% (n = 330,000); AID 2599; inhibition, % at 10 µM;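 active means inhibition above about 50% at the single tested dose, limit read from the data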;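 further: plate controls were DMSO wells with enzyme for no effect and DMSO wells lacking enzyme for full effect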
SENP7 inh – inhibitors of human SENP7 protease | recombinant SENP7, Z-RLRGG-aminoluciferin luminescence, 40 min | AID 434973 | inhibition, % at 5 µM | Q9BQF6 | actives 1.5% (n = 330,000);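 active means inhibition above about 50% at the single test dose, limit read from the data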;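 further: plate controls were DMSO with enzyme for no effect and no enzyme buffer wells for full effect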
SENP8 block-2 – blocks human SENP8 cleavage of Nedd8 substrate. recombinant SENP8, Nedd8 substrate fluorescence. inhibition, % at 20 µM. actives 0.64% (n = 360,000). AID 602440; in the data active means inhibition mostly above about 40%, no sharp cut-off; inactive means mostly below about 27%
Apaf-1 inh – inhibitors of human Apaf-1 apoptosome; O14727; reconstituted apoptosome caspase-3 activity, DEVD-Rh110 fluorescence; inhibition, % at 20 µM; actives 0.71% (n = 330,000); AID 489030; active means inhibition of at least 40% at 20 µM;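 further: plate controls were DMSO wells for no effect and DEVD-CHO caspase inhibitor wells for full effect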
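Material: biochemical Apaf-1 apoptosome reconstitution. Medium: Hepes buffer, pH 7.5. Also added: cytochrome c activation, bis-DEVD rhodamine 110 substrate. Timing: 30 min compound preincubation, 50 min activation, room temperature. Measured by: rhodamine 110 fluorescence at Ex 480/Em 540 nm.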
SENP1 FRET inh – SENP1 (human) catalytic domain inhibition; Q9P0U3; recombinant SENP1 catalytic domain, CyPet-SUMO1-YPet FRET cleavage; inhibition, % at 10 µM; actives 0.21% (n = 360,000); AID 624204;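 active means inhibition at least 30% at 10 µM, raw YFP signal under a set limit, fluorescence ratio 0.5 to 1.5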;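 further: 0% = enzyme with DMSO and 100% = no enzyme wells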
Target sequence (Q9P0U3 419-644 limits assumed): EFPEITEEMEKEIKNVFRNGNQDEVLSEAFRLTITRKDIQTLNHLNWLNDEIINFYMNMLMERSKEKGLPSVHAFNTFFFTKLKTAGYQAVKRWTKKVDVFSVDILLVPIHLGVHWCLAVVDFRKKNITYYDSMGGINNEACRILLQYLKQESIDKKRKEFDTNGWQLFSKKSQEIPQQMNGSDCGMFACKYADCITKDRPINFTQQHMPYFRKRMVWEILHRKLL
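Test system: hSENP1 catalytic domain, recombinant; Amount: 20 pM final SENP1 enzyme; Medium: Tris pH 8 buffer plus EDTA, NaCl, BME, BSA, NP40, catalase; Schedule: 50 min enzyme reaction, room temperature, light-protected; Technique: FRET fluorescence in CFP and YFP emission channels; Controls: no-enzyme wells low, DMSO-plus-enzyme wells high control.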
SENP8 conf – human SENP8 inhibition, confirmed | shares compounds with SENP7 inh | Recombinant SENP8, Z-RLRGG-aminoluciferin luminescence, 60 min | actives 40% (n = 6,200) | inhibition, % at 12.5 µM;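 active means mean inhibition across replicates above about 50%, limit read from the data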
SENP6 conf – confirmation of human SENP6 protease inhibitors; actives 58% (n = 6,200); recombinant SENP6, Z-RLRGG-aminoluciferin luminescence; inhibition, % at 12.5 µM; shares compounds with SENP7 inh
SENP7 conf – confirmation of human SENP7 protease inhibitors | inhibition, % at 12.5 µM | shares compounds with SENP7 inh | actives 69% (n = 6,200) | recombinant SENP7, Z-RLRGG-aminoluciferin luminescence, 40 min
Casp3 select – selectivity test for SENP inhibitors: human caspase-3 inhibition | shares compounds with SENP7 inh | purified caspase-3, Z-DEVD-aminoluciferin luminescence, 60 min | inhibition, % at 12.5 µM | actives 60% (n = 6,200);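 active means mean inhibition above about 50%, limit read from the data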;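 further: plate controls were enzyme with DMSO for no effect and wells without caspase-3 for full effect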
Target sequence (P42574 28-227 limits assumed): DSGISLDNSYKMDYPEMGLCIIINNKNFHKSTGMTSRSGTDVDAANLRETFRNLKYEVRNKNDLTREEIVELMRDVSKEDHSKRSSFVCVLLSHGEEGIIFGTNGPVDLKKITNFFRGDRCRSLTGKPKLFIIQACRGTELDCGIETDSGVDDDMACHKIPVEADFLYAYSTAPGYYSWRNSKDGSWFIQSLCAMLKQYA
Luc interf – counter-screen for SENP inhibitors: luminescence interference | shares compounds with SENP7 inh | Pre-incubated SENP8/Z-RLRGG-aminoluciferin, luciferase luminescence interference | inhibition, % at 12.5 µM | actives 39% (n = 6,200) | AID 488919;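 active means mean inhibition above about 50% when retested at one dose, limit read from the data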;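 further: plate controls were DMSO wells with completed reaction for no effect and substrate without enzyme for full effect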
An asterisk follows results filed as active.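 How the source made its calls, unless noted: active means mean inhibition above about 50% in the one-dose retest (limit read from the data); inactive means the rest.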

How did Cc1ccc(Oc2cc(-n3nc(C)cc3C)ncn2)cc1 do in these assays?
SENP8 block-1: 20; SENP6 block: 54*; SENP7 inh: 47; SENP8 block-2: 16; Apaf-1 inh: 4; SENP1 FRET inh: 1; SENP8 conf: 37; SENP6 conf: 39; SENP7 conf: 73*; Casp3 select: 38; Luc interf: 24

What do the screens show for `CCN(C[C@H]1N[C@@](Cc2ccccc2)(C(=O)OC)[C@H]2C(=O)N(C)C(=O)[C@@H]12)C(C)=O`?
SENP8 block-1: -12; SENP6 block: -23; SENP7 inh: -10; SENP8 block-2: 4; Apaf-1 inh: 2; SENP1 FRET inh: 0

Results for COc1ccc(Cl)cc1NC(=S)NNC(=O)c1cccs1 ?
SENP8 block-1: 66*; SENP6 block: 86*; SENP7 inh: 81*; SENP8 block-2: -36; Apaf-1 inh: 8; SENP1 FRET inh: 0; SENP8 conf: -2; SENP6 conf: 0; SENP7 conf: 14; Casp3 select: -2; Luc interf: 27

Results for NC(Cc1ccc(Cl)cc1)c1csc(Nc2ccc(C(=O)NCCCO)cn2)n1 (centres undefined) ?
SENP8 block-2: -370; SENP1 FRET inh: -5

What do the screens show for `CN(c1ccccc1)S(=O)(=O)c1cccc(C(=O)NCC(c2cccs2)N2CCOCC2)c1` (centres undefined)?
SENP8 block-2: 21; SENP1 FRET inh: -2

Results for O=C(Nc1ccsc1C(=O)O)c1ccc(Cl)cc1 ?
SENP8 block-1: 91*; SENP6 block: 94*; SENP7 inh: 88*; SENP8 block-2: 2; Apaf-1 inh: 22; SENP1 FRET inh: 1; SENP8 conf: 95*; SENP6 conf: 96*; SENP7 conf: 101*; Casp3 select: 96*; Luc interf: 95*

Results for Cc1nc(NC(=O)c2ccccc2)sc1-c1csc(N)n1 ?
SENP8 block-1: 30; SENP6 block: 0; SENP7 inh: 68*; SENP8 block-2: -24; Apaf-1 inh: 16; SENP1 FRET inh: -2; SENP8 conf: 57*; SENP6 conf: 53*; SENP7 conf: 77*; Casp3 select: 65*; Luc interf: 61*

How did Cc1ccc(NC(=O)c2nnn(-c3ccc4c(c3)OCCO4)c2N)cc1 do in these assays?
SENP8 block-1: -13; SENP6 block: -13; SENP7 inh: -11; SENP8 block-2: 1; Apaf-1 inh: 15; SENP1 FRET inh: -2

How did Cc1cccc(/C=C/c2nc3ccccc3c(=O)[nH]2)c1 do in these assays?
SENP8 block-1: 75*; SENP6 block: 87*; SENP7 inh: 97*; SENP8 block-2: -79; Apaf-1 inh: 10; SENP1 FRET inh: 0; SENP8 conf: 38; SENP6 conf: 68*; SENP7 conf: 39; Casp3 select: 79*; Luc interf: 4

What do the screens show for `CCN(CC)c1ccc(/C=N/NC(=O)c2ccoc2C)c(O)c1`?
SENP8 block-1: 94*; SENP6 block: 98*; SENP7 inh: 100*; SENP8 block-2: -116; Apaf-1 inh: 3; SENP1 FRET inh: -56; SENP8 conf: 96*; SENP6 conf: 98*; SENP7 conf: 103*; Casp3 select: 40; Luc interf: 5

What do the screens show for `CCN1CCC(N2CCN(c3ccc(Cl)cc3)CC2)CC1`?
SENP8 block-1: 1; SENP6 block: 78*; SENP7 inh: 2; Apaf-1 inh: -1; SENP8 conf: -12; SENP6 conf: -10; SENP7 conf: -9; Casp3 select: 5; Luc interf: 0

How did CC1(C)CC(=O)c2sc(NC(=O)c3ccccc3)nc2C1 do in these assays?
SENP8 block-1: 55*; SENP6 block: 40; SENP7 inh: 57*; Apaf-1 inh: -6; SENP8 conf: 60*; SENP6 conf: 51*; SENP7 conf: 65*; Casp3 select: 75*; Luc interf: 64*

What do the screens show for `Cc1ccc(NC(=O)c2ccoc2C)cc1C`?
SENP8 block-1: 92*; SENP6 block: 92*; SENP7 inh: 97*; SENP8 block-2: 16; Apaf-1 inh: 1; SENP1 FRET inh: 1; SENP8 conf: -2; SENP6 conf: 94*; SENP7 conf: 101*; Casp3 select: 96*; Luc interf: 93*

How did Cc1nonc1C(=O)N/N=C/c1ccncc1 do in these assays?
SENP8 block-1: 0; SENP6 block: -14; SENP7 inh: 26; SENP8 block-2: 15; Apaf-1 inh: 4; SENP1 FRET inh: 0

What do the screens show for `COCCCNC(=O)C[C@H]1C[C@H](C(=O)N2CCCCC2)[C@@]2(CCc3ccccc3)c3[nH]c4cc(CCC(=O)N(C)C)ccc4c3CCN2C1=O`?
SENP7 inh: 1; SENP8 block-2: 7; Apaf-1 inh: 11; SENP1 FRET inh: -1

What do the screens show for `Nc1n[nH]c(-c2ccccc2)n1`?
SENP8 block-1: -4; SENP6 block: -18; SENP7 inh: -2; SENP8 block-2: 19; Apaf-1 inh: 1; SENP1 FRET inh: -1

Results for Cn1c(SCC(=O)N2CCCCCC2)nc2c(c1=O)SCC2 ?
SENP8 block-1: 1; SENP6 block: 3; SENP7 inh: -3; SENP8 block-2: 13; Apaf-1 inh: 9; SENP1 FRET inh: -3

What do the screens show for `ON=C1c2ccccc2-c2ccc(F)cc21`?
SENP8 block-2: -2; SENP1 FRET inh: 2

Results for O=C1/C(=C/c2cccs2)Sc2ccccc21 ?
SENP8 block-1: 81*; SENP6 block: 86*; SENP7 inh: 93*; SENP8 block-2: -213; Apaf-1 inh: 6; SENP1 FRET inh: -83; SENP8 conf: 3; SENP6 conf: 41; SENP7 conf: 58*; Casp3 select: 39; Luc interf: 26
